This excerpt belongs to a sample that is enriched for hits.
MPTP block = blocks calcium-induced mitochondrial swelling; isolated mouse mitochondria, Ca2+ swelling absorbance, 30 min; inhibition, % at 10 µM; 360,000 compounds, 1.4% hits;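 active means inhibition of 50% or more, scaled per plate between neutral and stimulator controls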;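 further: 0% = DMSO wells given calcium and 100% = 1 mM EGTA wells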
Lipid droplet = modulators of hepatic lipid droplet formation | AML12 mouse hepatocytes, oleate lipid droplets, BODIPY imaging | inhibition, % at 6.5 µM | 240,000 compounds, 0.4% hits;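 active means lipid droplet intensity inhibited by at least 50%, with more than 500 cells counted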
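Material – mouse AML12 hepatocyte cell line, fixed after treatment · Compound dosing – one dose, 6.5 µM compound · Times – compound with oleate, overnight · Measured by – Image-based BODIPY and DAPI two-channel analysis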
Lmaj promast = reduces viability of Leishmania major promastigotes; inhibition, % at 10 µM; 200,000 compounds, 9% hits; resazurin fluorescence viability; in the data active means inhibition above about 50%;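 further: promastigotes grown with compound for 44 hours at 28 °C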
T cruzi inh = blocks replication of Trypanosoma cruzi; T. cruzi beta-gal in NIH3T3, luminescence, 90 h; inhibition, % (concentration not given with the values); 300,000 compounds, 1.4% hits; AID 1885;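 active means mean inhibition across valid replicates above about 55%, limit read from the data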;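 further: signal also drops with host cell toxicity which is not excluded here; 0% = plate median of DMSO wells and 100% = zero luminescence signal; higher percent means less beta-gal luminescence so fewer parasites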
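Test system: β-gal T. cruzi (Tulahuen C4) inside NIH/3T3 cells / Quantity: 5,000 cells/well / Measured by: luminescence from GalScreen with 0.05% NP40, read after 60 min / Medium: DMEM plus 2% FBS / Measure: parasite load inhibition, % / Reagent: Tulahuen C4 trypomastigotes, 5000/well / Schedule: co-culture of at least 90 h after 3 h attachment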
Redox H2O2 prof = compounds producing H2O2 with reducing agent – biochemical, NIH compound library profiling, artefact control for MLSCN library redox annotation, primary screen; AID 878; 200,000 compounds, 0.03% hits; activation, % at 10 µM; DTT-dependent redox cycling H2O2, phenol red/HRP absorbance; 100% = 100 µM peroxide control, 0% = buffer;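 active means activation of at least 50% relative to the plate's high and low controls in the primary single-dose screen; inactive means activation below 50%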;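 further: compound incubated with DTT at 0.8 mM final as the reducing agent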
An asterisk follows results filed as active; x = not tested or not shown.

SMILES	MPTP block	Lipid droplet	Lmaj promast	T cruzi inh	Redox H2O2 prof
CN(C)CCCOC(=O)c1ccc(Cl)cc1Cl	-1	-11	93*	62*	0
C(=N\c1nc2ccccc2n1CCN1CCCCC1)/c1cccs1	0	x	53*	41	3
Cc1ccc(CN2CCN(Cc3cccc4c3OCO4)CC2CCO)cc1 (stereo unspecified)	-1	-10	58*	90*	-3
O=C(CNC(=O)c1ccc(Br)o1)OCC(=O)c1cccc([N+](=O)[O-])c1	-1	-15	-9	-2	-1
COc1ccc(S(=O)(=O)N2CN(Cc3ccco3)c3nc4ccccc4nc32)cc1	-1	-2	9	-16	-4
C/C(=N\NC(=O)c1cccc2ccccc12)c1ccccn1	-1	-102	x	64*	x
CS(=O)(=O)N(CC(=O)NCc1ccco1)c1ccc(Cl)c(C(F)(F)F)c1	3	x	76*	-13	-4
CSCCC(NC(=O)COc1ccccc1)C(=O)N(C)Cc1cccc(F)c1 (stereo unspecified)	0	x	x	x	x
Cc1ccccc1C(=O)NC1CCN(CC(=O)Nc2ccc3c(c2)OCCO3)CC1	2	-24	90*	3	0
COc1cccc(/C=N/NC(=O)c2ccccc2)c1OS(=O)(=O)c1ccccc1	1	1	92*	-1	0
Cc1occc1C(=O)N/N=C/C1=C(N2CCOCC2)C(=C\c2ccc(Cl)cc2Cl)/CC1	8	19	93*	14	12
COc1ccc(C(=O)Nc2ncc3c(n2)CC(C)CC3=O)cc1 (stereo unspecified)	-1	-5	-3	64*	0
O=C(Nc1cccc2ccccc12)c1ccc([N+](=O)[O-])s1	27	-7	100*	57*	0
COc1cc(/C(C)=N/NC(=O)CSc2nncn2C)ccc1OCc1ccccc1Cl	26	-24	73*	9	0
O=C(N/N=C/c1ccc[nH]1)c1cc(-c2ccc(Cl)cc2)nc2ccccc12	4	-5	90*	15	0
O=C1NC[C@H](CCCCN2C[C@H](Cc3ccc(O)cc3)N(Cc3ccccc3)C(=O)C2=O)N(CC2CCCCC2)C1=O	-1	x	x	x	x
O=C(NCCN1CCOCC1)c1ccc2c(c1)N(Cc1cccc(F)c1)C(=O)c1ccccc1S2	-1	16	100*	-2	-1
Nc1ccccc1-n1nc2ccc3ccccc3c2n1	1	x	x	x	x
CC(NC(=O)C1CCN(S(=O)(=O)c2cc([N+](=O)[O-])ccc2Cl)CC1)c1ccccc1 (stereo unspecified)	4	-4	11	-18	0
O=C(c1ccccc1)c1ccc(N2CCOCC2)c(NC(=O)c2ccco2)c1	1	-19	64*	22	-1
COc1cc(OC)c(NC(=O)c2c(-c3ccccc3)noc2C)cc1Cl	1	-1	94*	16	0
COCCn1c(-c2ccc(OC)cc2)nc2oc3cc(OC)ccc3c(=O)c2c1=O	0	x	55*	11	2
CN(C)c1ccc(/C=C2\Oc3ccc(C#Cc4cccc(N)c4)cc3C2=O)cc1	0	x	x	x	x
CCN(CC(=O)Nc1cc(Cl)cc(Cl)c1)CC(=O)NC1CCS(=O)(=O)C1 (stereo unspecified)	-2	x	x	x	x
CC(C)Oc1ccc(CNC(=O)CC(c2ccccc2)c2cc(Cl)ccc2O)cc1 (stereo unspecified)	5	x	38	56*	-5
SMILES	MPTP block	Lipid droplet	Lmaj promast	T cruzi inh	Redox H2O2 prof
CCN(CC)CCC(=O)c1ccc(F)cc1	2	3	80*	-28	-1
O=C(O)CC1(CC(=O)Nc2ccccc2N2CCOCC2)CCCC1	0	1	x	-2	x
Cc1ccc(/C(O)=C/c2nc3ccccc3oc2=O)cc1	2	14	x	-2	x
C=CCOc1ccc(C2C(C#N)=C(N)N(Nc3ccccc3)C3=C2C(=O)CC(C)(C)C3)cc1OC (stereo unspecified)	-9	x	89*	10	-7
CCCCCn1c(=O)[nH]c2cc(C(=O)NC3CCN(Cc4ccccc4)CC3)ccc2c1=O	4	x	x	35	x
N#C/C(=C\c1cccc(Oc2ccccc2)c1)C(=O)N1CCOCC1	-7	3	0	-20	0
Cc1cccc(C)c1OCc1nc2ccccc2c(=O)n1/N=C/c1c[nH]c2ccccc12	2	30	96*	69*	1
Cc1c(CN(C)C(=O)/C=C/c2ccc([N+](=O)[O-])cc2)cnn1C	1	16	-1	-22	1
C#CCSc1nc2[nH]ncc2c(=O)[nH]1	-1	-2	53*	-24	0
CCN1CCN(c2cc(C)c3cc(NC(=S)N4CCN(c5ccccc5)CC4)ccc3n2)CC1	-1	7	100*	58*	0
NC(=O)c1ccc(NC(=O)CN2C(=O)NC(c3ccccc3)(c3ccccc3)C2=O)cc1	1	-6	x	-10	x
Cc1ccc(CN(CC(O)COc2cccc3[nH]cc(C)c23)C(C)(C)C)cc1 (stereo unspecified)	3	-4	x	32	x
O=C(CSc1nnc(-c2cccc(F)c2)o1)N1CCCC1	-2	2	x	-6	x
COc1ccc(C(Nc2ccccn2)c2c(NC(=O)c3ccco3)sc(C)c2C)cc1 (stereo unspecified)	5	11	25	63*	0
CCn1c(/C=C/N(C(C)=O)c2ccccc2)[n+](CCCS(=O)(=O)[O-])c2cc(Cl)c(Cl)cc21	-1	-17	0	-16	11
CCOc1cc(/C=N/NC(=O)c2nn(C)cc2Br)ccc1OCc1ccccc1Cl	0	-27	72*	36	-1
Cc1csc(NC(=O)c2ccc(S(=O)(=O)N(C)c3ccccc3)cc2)n1	0	x	98*	23	2
Brc1cccc(-c2nc3cccnc3nc2-c2cccc(Br)c2)c1	-1	-8	x	49	x
O=C(/C=C/c1ccc([N+](=O)[O-])s1)N1CCCC1	-3	-17	88*	69*	-1
CCc1nc2ccc(C(=O)N(CC)CCN(C)C)cn2c1N(C)Cc1nccs1	1	x	x	x	x
CCOC(=O)C1(CCOc2ccccc2)CCN(Cc2ccc(OC)c(O)c2)CC1	9	4	x	7	x
O=C(CN(C(=O)CCC(=O)Nc1ccccn1)c1ccccc1F)NCc1ccc2c(c1)OCO2	0	12	x	4	x
O=C(c1ccc(Cl)cc1)c1ccc(CN2C(=O)c3ccccc3C2=O)o1	2	x	-4	-5	2
Cc1ccc(NP(=O)(c2ccc(N(C)C)cc2NC(=O)c2cccs2)N2CCOCC2)cc1 (stereo unspecified)	0	3	46	57*	0
O=C(Nc1ccc(N2CCCC2)cc1)C(Cl)c1ccccc1 (stereo unspecified)	-5	x	99*	0	-7
COc1ccc(-c2csc(N(CC3CCCO3)C(=O)c3cccs3)n2)cc1 (stereo unspecified)	6	x	82*	47	3
C=CCc1cc(C=O)cc(OCC)c1OCc1ccc(Cl)cc1	2	-7	86*	22	0

From PubChem
